# According to ChEMBL document CHEMBL5058577, “EUbOPEN Chemogenomics Library 2 (Multiplex)” (2022):
# Tested on: U2OS
# Assay: Multiplex assay against U2OS
# Type: toxicity, cell-based
# Details: human
# How it was run: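 Compound was added to live cells that had been stained at seeding with Hoechst33342, BioTracker Green Microtubule Cytoskeleton Dye, MitoTracker Red and Annexin V Alexa Fluor 680, and imaging followed on a CQ1 microscope at 37°C and 5% CO2. CellPathfinder machine-learning gating divided cells into Hoechst high-intensity objects or normal cells, normal cells into healthy, pyknosed or fragmented nuclei, and pyknosed cells into mitotic or apoptotic. Tubulin, mitochondrial-mass and membrane-permeability phenotypes are per cents of healthy-nucleus cells.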
# [1] = 12 h, 1 µM, compound concentration 1 uM, replicate 1
# [2] = 12 h, 1 µM, compound concentration 1 uM, replicate 2
# [3] = 12 h, 10 µM, compound concentration 10 uM, replicate 1
# [4] = 12 h, 10 µM, compound concentration 10 uM, replicate 2
# [5] = 24 h, 1 µM, compound concentration 1 uM, replicate 1
# [6] = 24 h, 1 µM, compound concentration 1 uM, replicate 2
# [7] = 24 h, 10 µM, compound concentration 10 uM, replicate 1
# [8] = 24 h, 10 µM, compound concentration 10 uM, replicate 2
# [9] = 48 h, 1 µM, compound concentration 1 uM, replicate 1
# [10] = 48 h, 1 µM, compound concentration 1 uM, replicate 2
# [11] = 48 h, 10 µM, compound concentration 10 uM, replicate 1
# [12] = 48 h, 10 µM, compound concentration 10 uM, replicate 2
structure (smiles),measurement,setting,value
O=C(O)Cc1ccccc1Nc1c(Cl)cccc1Cl [DICLOFENAC],Population Apoptotic (%),[1],90%
same,Population Fragmented Nuclei (%),[1],15%
same,Population Healthy Nuclei (%),[1],78%
same,Population Hoechst High Intensity Objects (%),[1],5%
same,Population Membrane Permeable-Phenotype (%),[1],4%
same,Population Mitochondria Different-Phenotype (%),[1],4%
same,Population Mitotic Cells (%),[1],10%
same,Population Normal (%),[1],94%
same,Population Pyknosed Nuclei (%),[1],6%
same,Population Tubulin-Different-Phenotype (%),[1],4%
same,Total Cell Count,[1],164
same,Population Apoptotic (%),[2],84%
same,Population Fragmented Nuclei (%),[2],13%
same,Population Healthy Nuclei (%),[2],76%
same,Population Hoechst High Intensity Objects (%),[2],0%
same,Population Membrane Permeable-Phenotype (%),[2],5%
same,Population Mitochondria Different-Phenotype (%),[2],2%
same,Population Mitotic Cells (%),[2],15%
same,Population Normal (%),[2],99%
same,Population Pyknosed Nuclei (%),[2],10%
same,Population Tubulin-Different-Phenotype (%),[2],2%
same,Population Apoptotic (%),[3],75%
same,Population Fragmented Nuclei (%),[3],20%
same,Population Healthy Nuclei (%),[3],68%
same,Population Hoechst High Intensity Objects (%),[3],2%
same,Population Membrane Permeable-Phenotype (%),[3],8%
same,Population Mitochondria Different-Phenotype (%),[3],4%
same,Population Mitotic Cells (%),[3],25%
same,Population Normal (%),[3],97%
same,Population Pyknosed Nuclei (%),[3],11%
same,Population Tubulin-Different-Phenotype (%),[3],4%
same,Total Cell Count,[3],258
same,Population Apoptotic (%),[4],72%
same,Population Fragmented Nuclei (%),[4],14%
same,Population Healthy Nuclei (%),[4],76%
same,Population Hoechst High Intensity Objects (%),[4],3%
same,Population Mitochondria Different-Phenotype (%),[4],3%
same,Population Mitotic Cells (%),[4],27%
same,Population Normal (%),[4],96%
same,Population Pyknosed Nuclei (%),[4],9%
same,Population Tubulin-Different-Phenotype (%),[4],8%
same,Population Apoptotic (%),[5],92%
same,Population Fragmented Nuclei (%),[5],15%
same,Population Healthy Nuclei (%),[5],76%
same,Population Hoechst High Intensity Objects (%),[5],4%
same,Population Membrane Permeable-Phenotype (%),[5],2%
same,Population Mitochondria Different-Phenotype (%),[5],2%
same,Population Mitotic Cells (%),[5],7%
same,Population Normal (%),[5],95%
same,Population Pyknosed Nuclei (%),[5],7%
same,Population Tubulin-Different-Phenotype (%),[5],2%
same,Total Cell Count,[5],191
same,Population Apoptotic (%),[6],87%
same,Population Fragmented Nuclei (%),[6],19%
same,Population Healthy Nuclei (%),[6],70%
same,Population Hoechst High Intensity Objects (%),[6],3%
same,Population Membrane Permeable-Phenotype (%),[6],5%
same,Population Mitotic Cells (%),[6],12%
same,Population Normal (%),[6],96%
same,Population Pyknosed Nuclei (%),[6],10%
same,Total Cell Count,[6],165
same,Population Apoptotic (%),[7],72%
same,Population Fragmented Nuclei (%),[7],17%
same,Population Healthy Nuclei (%),[7],72%
same,Population Hoechst High Intensity Objects (%),[7],0%
same,Population Membrane Permeable-Phenotype (%),[7],3%
same,Population Mitochondria Different-Phenotype (%),[7],1%
same,Population Mitotic Cells (%),[7],27%
same,Population Normal (%),[7],99%
same,Population Pyknosed Nuclei (%),[7],10%
same,Population Tubulin-Different-Phenotype (%),[7],2%
same,Total Cell Count,[7],311
same,Population Apoptotic (%),[8],81%
same,Population Fragmented Nuclei (%),[8],15%
same,Population Healthy Nuclei (%),[8],77%
same,Population Hoechst High Intensity Objects (%),[8],1%
same,Population Membrane Permeable-Phenotype (%),[8],5%
same,Population Mitochondria Different-Phenotype (%),[8],2%
same,Population Mitotic Cells (%),[8],18%
same,Population Normal (%),[8],98%
same,Population Pyknosed Nuclei (%),[8],7%
same,Population Tubulin-Different-Phenotype (%),[8],4%
same,Total Cell Count,[8],153
same,Population Apoptotic (%),[9],100%
same,Population Fragmented Nuclei (%),[9],17%
same,Population Healthy Nuclei (%),[9],71%
same,Population Hoechst High Intensity Objects (%),[9],4%
same,Population Membrane Permeable-Phenotype (%),[9],4%
same,Population Mitochondria Different-Phenotype (%),[9],2%
same,Population Mitotic Cells (%),[9],0%
same,Population Normal (%),[9],95%
same,Population Pyknosed Nuclei (%),[9],10%
same,Population Tubulin-Different-Phenotype (%),[9],2%
same,Total Cell Count,[9],271
same,Population Apoptotic (%),[10],83%
same,Population Fragmented Nuclei (%),[10],15%
same,Population Healthy Nuclei (%),[10],70%
same,Population Hoechst High Intensity Objects (%),[10],3%
same,Population Mitochondria Different-Phenotype (%),[10],4%
same,Population Mitotic Cells (%),[10],16%
same,Population Normal (%),[10],96%
same,Population Pyknosed Nuclei (%),[10],14%
same,Population Tubulin-Different-Phenotype (%),[10],4%
same,Total Cell Count,[10],216
same,Population Apoptotic (%),[11],86%
same,Population Fragmented Nuclei (%),[11],16%
same,Population Healthy Nuclei (%),[11],73%
same,Population Hoechst High Intensity Objects (%),[11],2%
same,Population Membrane Permeable-Phenotype (%),[11],6%
same,Population Mitochondria Different-Phenotype (%),[11],1%
same,Population Mitotic Cells (%),[11],13%
same,Population Normal (%),[11],97%
same,Population Pyknosed Nuclei (%),[11],10%
same,Population Tubulin-Different-Phenotype (%),[11],2%
same,Total Cell Count,[11],436
same,Population Apoptotic (%),[12],100%
same,Population Fragmented Nuclei (%),[12],12%
same,Population Healthy Nuclei (%),[12],75%
same,Population Hoechst High Intensity Objects (%),[12],1%
same,Population Mitotic Cells (%),[12],0%
same,Population Normal (%),[12],98%
same,Population Pyknosed Nuclei (%),[12],11%
same,Population Tubulin-Different-Phenotype (%),[12],6%
same,Total Cell Count,[12],220
